From ChEMBL document CHEMBL1141119, “Synthesis and pharmacological evaluation of 1H-imidazoles as ligands for the estrogen receptor and cytotoxic inhibitors of the cyclooxygenase” (J Med Chem, 2005)
pEC50, pIC50: −log10 of the molar value.

Columns and labels:
MCF7 [1] = assay: Effective concentration against human ER positive MCF-7 breast cancer cell line evaluated by luciferase assay; format: functional, cell-based
Summary of the method: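 ER-positive MCF-7 cells stably transfected with the ERE_wtc-luc reporter plasmid (MCF-7 2a). Cells were exposed to the compound over a concentration range. ER binding to the estrogen response element drives luciferase expression, which was measured to build concentration–activation curves relative to estradiol. EC50 was taken from these curves.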

[2] = target: Prostaglandin G/H synthase 1 (Ovis aries) (UniProt P05979); assay: Inhibitory concentration against ovine cyclooxygenase-1 evaluated by enzyme linked immunosorbent assay
MCF7 [3] = assay: Treatment upon control (T/C) against hormone dependent MCF-7 breast cancer cells at 10 uM concentration; conditions: Homo sapiens

`CCc1c(-c2ccc(O)cc2)nc(-c2ccc(O)cc2)n1-c1ccc(O)cc1` showed a pEC50 (MCF7 [1]) of 7.11 and a pIC50 [2] of less than 3.70.

`Oc1ccc(-c2nc(-c3ccc(O)cc3Cl)cn2-c2ccc(O)cc2)cc1` was tested, and the pIC50 [2] was 5.08 and the T/C at 10 µM (MCF7 [3]) was 50%.

Compound `Oc1ccc(-n2cc(-c3ccc(O)cc3Cl)nc2-c2ccc(O)cc2Cl)cc1` has a pIC50 [2] of 5.08 and a T/C at 10 µM (MCF7 [3]) of 0%.

`Oc1ccc(-c2cn(-c3ccc(O)cc3)c(-c3ccc(O)cc3)n2)cc1` showed a pIC50 [2] of 4.91.

With `C[C@]12CC[C@@H]3c4ccc(O)cc4CC[C@H]3[C@@H]1CC[C@@H]2O` [ESTRADIOL] the pEC50 (MCF7 [1]) was 10.10.
